From ChEMBL document CHEMBL4184294, “A small group of sulfated benzofurans induces steady-state submaximal inhibition of thrombin” (Bioorg Med Chem Lett, 2018)
Activity calls are given as the source filed them. The calls are words filed in the database; no cut-off is given here.

Assays:
[1] = target: T1, Prothrombin (Homo sapiens, UniProt P00734); test: Inhibition of recombinant thrombin R101A mutant (unknown origin) at 0.02 to 200 uM using spectrozyme TH as substrate pretreated for 10 mins followed by substrate addition by spectrophotometric method
Method in brief: (§1)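 Recombinant wild-type and Ala-mutant thrombins assayed by Spectrozyme TH hydrolysis at pH 7.4 and 25 °C. IC50 derived for each mutant.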

[2] = target: T1, Prothrombin; test: Inhibition of recombinant thrombin R173A mutant (unknown origin) at 0.02 to 200 uM using spectrozyme TH as substrate pretreated for 10 mins followed by substrate addition by spectrophotometric method; method in brief: as §1
[3] = target: T1, Prothrombin; test: Inhibition of human thrombin using spectrozyme TH as substrate pretreated for 10 mins followed by substrate addition measured in absence of exosite 2 competitor unfractionated heparin by spectrophotometric method
Method in brief: (§2)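 Residual thrombin activity read as Spectrozyme TH hydrolysis in 20 mM Tris-HCl pH 7.4 with 100 mM NaCl, 2.5 mM CaCl2 and 0.1% PEG8000 at 25 °C. Exosite competitors varied: hirudin peptide 0–50 nM or 0–30 nM; UFH 0–50 μM. Apparent IC50 obtained from a logistic fit.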

[4] = target: T1, Prothrombin; test: Inhibition of human thrombin using spectrozyme TH as substrate pretreated for 10 mins followed by substrate addition measured in presence of 5 uM exosite 1 competitor hirudine peptide by spectrophotometric method; conditions: in the assay text read “5 nM” for “5 uM”; method in brief: as §2
[5] = target: T1, Prothrombin; test: Inhibition of human thrombin using spectrozyme TH as substrate pretreated for 10 mins followed by substrate addition measured in presence of 10 uM exosite 2 competitor unfractionated heparin by spectrophotometric method; method in brief: as §2
[6] = target: T1, Prothrombin; test: Inhibition of recombinant thrombin R233A mutant (unknown origin) at 0.02 to 200 uM using spectrozyme TH as substrate pretreated for 10 mins followed by substrate addition by spectrophotometric method; method in brief: as §1
[7] = target: T1, Prothrombin; test: Inhibition of human thrombin using spectrozyme TH as substrate pretreated for 10 mins followed by substrate addition measured in presence of 20 uM exosite 2 competitor unfractionated heparin by spectrophotometric method; method in brief: as §2
[8] = target: T1, Prothrombin; test: Inhibition of recombinant thrombin R175A mutant (unknown origin) at 0.02 to 200 uM using spectrozyme TH as substrate pretreated for 10 mins followed by substrate addition by spectrophotometric method; method in brief: as §1
[9] = target: T1, Prothrombin; test: Binding affinity to wild-type thrombin (unknown origin) by intrinsic fluorescence method
Method in brief: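 Intrinsic fluorescence titration of wild-type plasma thrombin at pH 7.4 and 25 °C. KD derived from the fluorescence change.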

[10] = target: T1, Prothrombin; test: Inhibition of human thrombin using spectrozyme TH as substrate pretreated for 10 mins followed by substrate addition measured in presence of 50 uM exosite 2 competitor unfractionated heparin by spectrophotometric method; method in brief: as §2
[11] = target: T1, Prothrombin; test: Partial allosteric inhibition of thrombin (unknown origin) assessed as reduction in enzyme-mediated fibrinogen cleavage at 0.5 to 150 uM pretreated for 10 mins followed by fibrinogen addition measured after 1 min by SDS-PAGE analysis relative to control
Method in brief: (§3)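 Cleavage of human fibrinogen (4.7 μM) by 6 nM thrombin with inhibitor at 0 to 150 μM. Products resolved by PAGE.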

[12] = target: T1, Prothrombin; test: Non-competitive inhibition of human thrombin assessed as reduction in substrate Vmax using varying levels of spectrozyme TH as substrate measured after 10 mins by Michaelis-Menten plot analysis
[13] = target: T1, Prothrombin; test: Non competitive inhibition of human thrombin assessed as reduction in substrate Vmax at 40 uM using varying levels of spectrozyme TH as substrate measured after 10 mins by Michaelis-Menten plot analysis relative to control
[14] = target: T1, Prothrombin; test: Inhibition of recombinant thrombin R93A mutant (unknown origin) at 0.02 to 200 uM using spectrozyme TH as substrate pretreated for 10 mins followed by substrate addition by spectrophotometric method; method in brief: as §1
[15] = target: T1, Prothrombin; test: Inhibition of recombinant thrombin K169A mutant (unknown origin) at 0.02 to 200 uM using spectrozyme TH as substrate pretreated for 10 mins followed by substrate addition by spectrophotometric method; method in brief: as §1
[16] = target: T1, Prothrombin; test: Partial allosteric inhibition of human thrombin at 300 uM using spectrozyme TH as substrate pretreated for 10 mins followed by substrate addition by spectrophotometric method relative to control
[17] = target: T1, Prothrombin; test: Inhibition of recombinant thrombin R165A mutant (unknown origin) at 0.02 to 200 uM using spectrozyme TH as substrate pretreated for 10 mins followed by substrate addition by spectrophotometric method; method in brief: as §1
[18] = test system: Prothrombin (Homo sapiens), P00734 [R97A]; test: Inhibition of recombinant thrombin R97A mutant (unknown origin) at 0.02 to 200 uM using spectrozyme TH as substrate pretreated for 10 mins followed by substrate addition by spectrophotometric method; method in brief: as §1
[19] = target: T1, Prothrombin; test: Inhibition of recombinant thrombin K235A mutant (unknown origin) at 0.02 to 200 uM using spectrozyme TH as substrate pretreated for 10 mins followed by substrate addition by spectrophotometric method; method in brief: as §1
[20] = target: T1, Prothrombin; test: Partial allosteric inhibition of human thrombin using spectrozyme TH as substrate pretreated for 10 mins followed by substrate addition by spectrophotometric method
Method in brief: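 Chromogenic substrate hydrolysis by thrombin read spectrophotometrically in 20 mM Tris-HCl pH 7.4 with […], 100 mM NaCl and 0.1% PEG 8000 at 25 °C. Sigmoidal fits gave IC50 and efficacy (ΔY). Errors ±1 S.E.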

[21] = target: T1, Prothrombin; test: Ratio of IC50(app) for inhibition of human thrombin using spectrozyme TH as substrate in presence of exosite 2 competitor unfractionated heparin to IC50(app) for inhibition of human thrombin using spectrozyme TH as substrate in absence of exosite 2 competitor unfractionated heparin
[22] = target: T1, Prothrombin; test: Partial allosteric inhibition of thrombin (unknown origin) assessed as reduction in enzyme-mediated fibrinogen cleavage pretreated for 10 mins followed by fibrinogen addition measured after 1 min by SDS-PAGE analysis relative to control; method in brief: as §3
[23] = target: T1, Prothrombin; test: Inhibition of human thrombin using spectrozyme TH as substrate pretreated for 10 mins followed by substrate addition measured in absence of exosite 1 competitor hirudine peptide by spectrophotometric method; method in brief: as §2
[24] = target: T1, Prothrombin; test: Inhibition of human thrombin using spectrozyme TH as substrate pretreated for 10 mins followed by substrate addition measured in presence of 30 uM exosite 1 competitor hirudine peptide by spectrophotometric method; conditions: in the assay text read “30 nM” for “30 uM”; method in brief: as §2
[25] = target: T1, Prothrombin; test: Inhibition of recombinant thrombin R126A mutant (unknown origin) at 0.02 to 200 uM using spectrozyme TH as substrate pretreated for 10 mins followed by substrate addition by spectrophotometric method; method in brief: as §1
[26] = target: T1, Prothrombin; test: Inhibition of human thrombin using spectrozyme TH as substrate pretreated for 10 mins followed by substrate addition measured in presence of 15 uM exosite 1 competitor hirudine peptide by spectrophotometric method; conditions: in the assay text read “15 nM” for “15 uM”; method in brief: as §2
[27] = target: T1, Prothrombin; test: Binding affinity to human fluorescence labelled FPRCK-alpha thrombin by fluorimetric method
Method in brief: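 Fluorescein-tagged FPRCK-thrombin titrated with inhibitor at pH 7.4 and 25 °C. Fluorescence decrease recorded ([…]). KD obtained by nonlinear fit to a quadratic equation.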

[28] = target: T1, Prothrombin; test: Inhibition of recombinant thrombin K236A mutant (unknown origin) at 0.02 to 200 uM using spectrozyme TH as substrate pretreated for 10 mins followed by substrate addition by spectrophotometric method; method in brief: as §1

SMILES: CCOC(=O)c1c(C)oc2cc(OCCc3ccccc3)c(OCc3oc4cc(OC)c(OS(=O)(=O)O)cc4c3C(=O)OCC)cc12
- inhibition [1]: Active
- inhibition [2]: Active
- IC50 [3]: 1.3 µM
- IC50 [4]: 2.7 µM
- IC50 [5]: 3.3 µM
- inhibition [6]: Active
- IC50 [7]: 3.4 µM
- inhibition [8]: Active
- Kd [9]: 2.8 µM
- IC50 [10]: 14.5 µM
- inhibition [11]: 70%
- inhibition [12]: Dose-dependent effect
- fold change (FC) [13]: 2
- inhibition [14]: Active
- inhibition [15]: Active
- inhibition [16]: > 50%
- inhibition [17]: Active
- inhibition [18]: Active
- inhibition [19]: Active
- Efficacy [20]: 58%
- IC50 [20]: 1.8 µM
- Ratio IC50 [21]: 11
- inhibition [22]: Dose-dependent effect
- IC50 [23]: 1.3 µM
- IC50 [24]: 1.5 µM
- inhibition [25]: Active
- IC50 [26]: 1.6 µM
- Kd [27]: 3.7 µM
- inhibition [28]: Active
